The results in this text go back to ChEMBL document CHEMBL4118165, “Synthesis and kinetic evaluation of ethyl acrylate and vinyl sulfone derived inhibitors for human cysteine cathepsins” (Bioorg Med Chem Lett, 2018).

The target of assay [1] is Cathepsin S (Homo sapiens) (UniProt P25774). Nature of the assay: Irreversible inhibition of human cathepsin S using Z-Phe-Arg-AMC as substrate assessed as ratio of Kinac/Ki after 10 to 80 mins by fluorimetric analysis.
For assay [2], the target named is T1, Cathepsin K (Homo sapiens) (UniProt P43235).
T1 sequence (whole entry): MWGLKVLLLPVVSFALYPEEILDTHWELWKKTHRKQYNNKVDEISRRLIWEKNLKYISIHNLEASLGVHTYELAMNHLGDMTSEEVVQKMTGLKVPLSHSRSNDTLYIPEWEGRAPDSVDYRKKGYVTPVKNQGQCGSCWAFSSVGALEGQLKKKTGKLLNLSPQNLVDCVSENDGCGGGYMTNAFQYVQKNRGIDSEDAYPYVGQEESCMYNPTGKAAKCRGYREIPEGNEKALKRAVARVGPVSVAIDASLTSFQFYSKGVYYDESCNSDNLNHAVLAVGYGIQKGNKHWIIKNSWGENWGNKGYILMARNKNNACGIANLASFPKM
Nature of the assay: Irreversible inhibition of human cathepsin K using Z-Leu-Arg-AMC as substrate assessed as ratio of Kinac/Ki after 10 to 80 mins by fluorimetric analysis.

Assay [3] addresses Cathepsin B (Homo sapiens) (UniProt P07858). Briefly: Irreversible inhibition of human cathepsin B using Z-Arg-Arg-pNA as substrate assessed as ratio of Kinac/Ki after 10 to 80 mins by photometric analysis.
Assay [4] has as its target Procathepsin L (Homo sapiens) (UniProt P07711). Nature of the assay: Irreversible inhibition of human cathepsin L using Z-Phe-Arg-pNA as substrate assessed as ratio of Kinac/Ki after 10 to 80 mins by photometric analysis.
For assay [5], the target named is Cathepsin S (Homo sapiens) (UniProt P25774). Briefly: Irreversible inhibition of human cathepsin S using Z-Phe-Arg-AMC as substrate by fluorimetric analysis. Conditions: TDE = time-dependent effect. Summed up: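 Human cathepsin S monitored fluorimetrically (ex 360, em 440 nm) at 25 °C, pH 6.0. […] Progress curves were fitted non-linearly for kobs, and kinac/Ki was calculated including the [S]/Km competition term.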

The target of assay [6] is T1, Cathepsin K (Homo sapiens). Nature of the assay: Irreversible inhibition of human cathepsin K using Z-Leu-Arg-AMC as substrate by fluorimetric analysis. Conditions: TDE = time-dependent effect.
The target of assay [7] is Cathepsin B (Homo sapiens) (UniProt P07858). Nature of the assay: Irreversible inhibition of human cathepsin B using Z-Arg-Arg-pNA as substrate by photometric analysis. Conditions: TDE = time-dependent effect. Summed up:
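Human cathepsin B assayed photometrically at 405 nm, 37 °C, pH 6.0. […] Progress curves were fitted by non-linear regression to get kobs, and kinac/Ki was derived with correction for substrate competition ([S]/Km).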

The target of assay [8] is Procathepsin L (Homo sapiens) (UniProt P07711). Briefly: Irreversible inhibition of human cathepsin L using Z-Phe-Arg-pNA as substrate by photometric analysis. Conditions: TDE = time-dependent effect.

Each structure is given as a SMILES string.

Sequence of Cathepsin S (Homo sapiens) (P25774 115-331 limits assumed): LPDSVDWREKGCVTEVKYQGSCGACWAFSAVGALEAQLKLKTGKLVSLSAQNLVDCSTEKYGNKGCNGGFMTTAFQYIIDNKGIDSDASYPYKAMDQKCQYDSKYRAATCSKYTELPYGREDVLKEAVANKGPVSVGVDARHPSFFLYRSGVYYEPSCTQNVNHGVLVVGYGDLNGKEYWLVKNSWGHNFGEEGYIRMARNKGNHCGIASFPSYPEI
Sequence of Procathepsin L (Homo sapiens) (P07711 114-333 limits assumed): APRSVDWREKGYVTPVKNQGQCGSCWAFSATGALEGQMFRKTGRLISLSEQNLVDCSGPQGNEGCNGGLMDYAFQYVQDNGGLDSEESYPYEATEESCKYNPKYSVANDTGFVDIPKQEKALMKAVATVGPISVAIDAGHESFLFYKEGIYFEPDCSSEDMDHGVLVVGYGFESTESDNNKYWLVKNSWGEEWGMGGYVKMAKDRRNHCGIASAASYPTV

In the case of `CCOC(=O)/C=C/CNC(=O)[C@H](Cc1ccccc1)NC(=O)COCCOCCNC(=O)OC(C)(C)C`, the Ratio came out at 557 M⁻¹ s⁻¹ in assay [1], 297 M⁻¹ s⁻¹ in assay [2], 348 M⁻¹ s⁻¹ in assay [3] and 652 M⁻¹ s⁻¹ in assay [4]. Moreover, the inhibition entry in assay [5], in assay [6], in assay [7] and in assay [8] was “Tde” each time.

For `CCOC(=O)/C=C/CNC(=O)[C@H](Cc1ccccc1)NC(=O)OC(C)(C)C`, the Ratio in assay [1] stood at 525 M⁻¹ s⁻¹; in assay [2] it was 752 M⁻¹ s⁻¹; in assay [3] it was 3660 M⁻¹ s⁻¹; in assay [4] it was 1120 M⁻¹ s⁻¹. Moreover, the inhibition entry in assay [5], in assay [6], in assay [7] and in assay [8] was “Tde” throughout.

With `CCOC(=O)/C=C/CNC(=O)[C@H](CC(C)C)NC(=O)OC(C)(C)C`, the Ratio in assay [1] was 6600 M⁻¹ s⁻¹; in assay [2] it was 11600 M⁻¹ s⁻¹; in assay [3], 3090 M⁻¹ s⁻¹; in assay [4], 1280 M⁻¹ s⁻¹. In addition, the inhibition entry in assay [5], in assay [6], in assay [7] and in assay [8] was “Tde” in each case.

Regarding `CC(C)C[C@H](NC(=O)COCCOCCNC(=O)OC(C)(C)C)C(=O)NC/C=C/S(=O)(=O)c1ccccc1`, the Ratio was found to be 11900 M⁻¹ s⁻¹ in assay [1], 25.5 M⁻¹ s⁻¹ in assay [2], 150 M⁻¹ s⁻¹ in assay [3] and 3310 M⁻¹ s⁻¹ in assay [4]. Further, the inhibition result in assay [5], in assay [6], in assay [7] and in assay [8] was “Tde” each time.

Regarding `CC(C)(C)OC(=O)N[C@@H](Cc1ccccc1)C(=O)NC/C=C/S(=O)(=O)c1ccccc1`, the Ratio was 7960 M⁻¹ s⁻¹ in assay [1], 1320 M⁻¹ s⁻¹ in assay [2], 378 M⁻¹ s⁻¹ in assay [3] and 5880 M⁻¹ s⁻¹ in assay [4]. The inhibition entry in assay [5], in assay [6], in assay [7] and in assay [8] was “Tde” throughout.

As for `CCOC(=O)/C=C/CNC(=O)[C@H](Cc1ccccc1)NC(=O)CCNC(=O)OC(C)(C)C`, the Ratio in assay [1] is 879 M⁻¹ s⁻¹; in assay [2], 759 M⁻¹ s⁻¹; in assay [3], 2660 M⁻¹ s⁻¹; in assay [4], 3540 M⁻¹ s⁻¹. The inhibition entry in assay [5], in assay [6], in assay [7] and in assay [8] was “Tde” each time.

As to `CCOC(=O)/C=C/CNC(=O)[C@H](CC(C)C)NC(=O)CCNC(=O)OC(C)(C)C`, the Ratio in assay [1] stood at 2590 M⁻¹ s⁻¹; in assay [2] it was 2890 M⁻¹ s⁻¹; in assay [3], 248 M⁻¹ s⁻¹; in assay [4], 554 M⁻¹ s⁻¹. Besides, the inhibition entry in assay [5], in assay [6], in assay [7] and in assay [8] was “Tde” each time.

Turning to `CC(C)C[C@H](NC(=O)OC(C)(C)C)C(=O)NC/C=C/S(=O)(=O)c1ccccc1`, the Ratio was 28400 M⁻¹ s⁻¹ in assay [1], 18300 M⁻¹ s⁻¹ in assay [2], 85.1 M⁻¹ s⁻¹ in assay [3] and 879 M⁻¹ s⁻¹ in assay [4]. Besides, the inhibition result in assay [5], in assay [6], in assay [7] and in assay [8] was “Tde” each time.

For `CC(C)C[C@H](NC(=O)CCNC(=O)OC(C)(C)C)C(=O)NC/C=C/S(=O)(=O)c1ccccc1`, the Ratio in assay [1] is 30600 M⁻¹ s⁻¹; in assay [2] it was 12500 M⁻¹ s⁻¹; in assay [3], 58.3 M⁻¹ s⁻¹; in assay [4], 671 M⁻¹ s⁻¹. Besides, the inhibition result in assay [5], in assay [6], in assay [7] and in assay [8] was “Tde” each time.

With `CC(C)(C)OC(=O)NCCC(=O)N[C@@H](Cc1ccccc1)C(=O)NC/C=C/S(=O)(=O)c1ccccc1`, the Ratio in assay [1] was 13100 M⁻¹ s⁻¹; in assay [2], 2230 M⁻¹ s⁻¹; in assay [3], 214 M⁻¹ s⁻¹; in assay [4], 12800 M⁻¹ s⁻¹. Also, the inhibition result in assay [5], in assay [6], in assay [7] and in assay [8] was “Tde” each time.
